Screens as filed in PubChem BioAssay.
STAT3 blocker = inhibitors of IL-6 induced STAT3 signaling; inhibition, % at 5.5 µM; U3A cells, IL-6 STAT3-luciferase reporter, luminescence; host cell line lacks STAT1; hit rate 0.89% among 190,000;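 active means inhibition above the mean inhibition across all screened compounds plus 3 SD, cut at about 44% in these data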;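 further: 0% = DMSO only wells and 100% = 100 µM nifuroxazide control wells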
STAT3 activator = activators of IL-6 induced STAT3 signaling. U3A cells, IL-6 STAT3-luciferase reporter, luminescence; 100% = signal with IL-6 EC80 alone. hit rate 0.91% among 190,000. activation (% of control), % at 5.6 µM;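 active means activation above the screen-wide mean of compound activation plus 3 SD, cut at about 130% in these data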;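 further: 0% = background luminescence of wells with medium and substrate only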
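Test system: human U3A cells carrying STAT3-luciferase construct; control set: IL-6-only wells as 100% reference; timing: compound pre-incubation 1 h before IL-6, then 6 h stimulation at 37 °C; also added: IL-6 stimulus at 33 ng/mL final; evaluation: % activation versus median of IL-6-stimulated wells; detection: reporter luminescence signal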
APP 5'UTR act = APP 5'UTR luciferase reporter activation; SH-SY5Y APP 5'UTR luciferase reporter, luminescence; zero percent = DMSO vehicle wells; activation, % at 2 µM; hit rate 1% among 190,000;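 active means activation above a set limit, based on mean plus 3 SD of controls, cut at about 140% in these data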
NF-kB expr up = NF-kB expression increase, human neuronal cells | fold change at 12.5 µM | NF-kB reporter expression; hits give high values | hit rate 1.6% among 190,000; in the data active means fold change above about 3.3
STAT1 inh-1 = STAT1 signaling inhibition. NIH 3T3 STAT1-luciferase reporter, IFN-gamma, luminescence. hit rate 0.35% among 200,000. inhibition, % at 5.5 µM;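 active means inhibition above a set limit, the mean inhibition across all tested compounds plus 3 SD, cut at about 34% in these data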;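 further: 0% = IFN-gamma with DMSO and 100% = IFN-gamma with 300 µM nifuroxazide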
STAT1 act = STAT1 signaling activation; NIH 3T3 STAT1-luciferase reporter, IFN-gamma, luminescence; 100% = IFN-gamma alone, no compound; activation (% of control), % at 5.5 µM; hit rate 2.6% among 200,000; AID 932;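 active means activation above the screen-wide mean activation plus 3 SD, cut at about 130% in these data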;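 further: raw ratio to IFN-gamma control signal so 100% means no change and 0% no light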
STAT1 inh-2 = STAT1 inhibition, confirmation assay | NIH 3T3 STAT1-luciferase reporter, IFN-gamma, luminescence | hit rate 55% among 200 | AID 1263 | shares compounds with STAT1 inh-1 | inhibition, % at 5.5 µM;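 active means triplicate mean inhibition exceeding the hit cutoff computed for the primary STAT1 screen, cut at about 35% in these data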;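 further: 0% = DMSO with IFN-gamma and 100% = 300 µM nifuroxazide with IFN-gamma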
NFkB inh = inhibits NF-kappaB, counter-screen to STAT1 inhibitors. HEK293T NF-kB luciferase reporter, TNF-alpha induced, luminescence. hit rate 30% among 200. shares compounds with STAT1 inh-1. inhibition, % at 5.7 µM;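 active means inhibition above the mean of solvent-only control wells plus 3 SD of those wells, cut at about 15% in these data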;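 further: 0% = DMSO with TNF-alpha and 100% = MG-132 control with TNF-alpha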
STAT3 inh 2 = inhibits STAT3, counter-screen to STAT1 inhibitors; hit rate 20% among 200; U3A cells, IL-6 STAT3 luciferase reporter, luminescence; cells lacking STAT1; inhibition, % at 5.7 µM; shares compounds with STAT1 inh-1;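 active means inhibition above the mean of solvent-only control wells plus 3 SD, set per campaign, cut at about 25% in these data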;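 further: 0% = IL-6 plus DMSO and 100% = IL-6 plus nifuroxazide control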
STAT1 act conf = confirmation of STAT1 signaling activators; shares compounds with STAT1 act; AID 1262; NIH 3T3 STAT1-luciferase reporter, IFN-gamma potentiation, luminescence; 100% = IFN-gamma EC80 alone, no compound; hit rate 97% among 1,200; activation (% of control), % at 5.7 µM;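 active means activation above a set limit carried over from the earlier primary STAT1 screen, cut at about 140% in these data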;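 further: simple ratio to median IFN-gamma plus DMSO wells so 0% means no light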
NFkB act STAT1ct = NF-kappaB activation in STAT1 activator counter-screen; shares compounds with STAT1 act; HEK293T NF-kB luciferase reporter, TNF-alpha stimulated, luminescence; 100% = TNF-alpha with vehicle only; activation (% of control), % at 5.7 µM; hit rate 43% among 1,200; AID 1306;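 active means activation above the mean of solvent-only control wells plus 3 SD, set per campaign, cut at about 130% in these data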;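 further: TNF-alpha given at a submaximal dose yielding about 80% of full reporter signal; values are well signal over median control so 100% means no change and 0% no light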
STAT3 act STAT1c = activates human STAT3, counter-screen to STAT1 activators | shares compounds with STAT1 act | hit rate 46% among 1,200 | U3A cells STAT3-luciferase reporter, IL-6, luminescence; cells lack STAT1; 100 = IL-6 alone, no compound effect | activation (% of control), % at 5.7 µM;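 active means activation above the solvent-only control well mean plus 3 SD, set per plate batch, cut at about 110% in these data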;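 further: 0% = no luminescence and 100% = median IL-6 plus DMSO wells; higher means more STAT3 reporter activation so hits are non-selective activators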
Active calls of the source: *; / = no result given. This is a sample that favours compounds with a hit; in the whole collection about 4.9% have one here.

SMILES	STAT3 blocker	STAT3 activator	APP 5'UTR act	NF-kB expr up	STAT1 inh-1	STAT1 act	STAT1 inh-2	NFkB inh	STAT3 inh 2	others
CN(C)Cc1nc2ccccc2c(=O)n1Cc1nc(C(C)(C)C)cs1	22	89	-2	0.71	53*	52	30	2	7
O=C(CC1CCCCC1)Nc1nc2ccccc2s1	-8	110	133	3	-60	155*	/	/	/	STAT1 act conf=184*;NFkB act STAT1ct=134*;STAT3 act STAT1c=120*
Cc1cc2c(c(SCC#N)n1)C(=O)OC2	14	94	6	1.2	2	99	/	/	/
CCn1c(-c2ccccc2)csc1=Nc1ccc(O)cc1	-19	122	152*	/	-72	163*	/	/	/	STAT1 act conf=172*;NFkB act STAT1ct=114;STAT3 act STAT1c=120*
CCc1nc(-c2ccc(C)nc2OC)no1	0	100	-17	0.95	1	103	/	/	/
O=C(c1ccco1)N1CCN(c2ncnc3c2[nH]c2ccc(Br)cc23)CC1	18	86	4	0.53	37*	66	37*	4	0
c1ccc(-n2nnc(-c3cccnc3)n2)cc1	/	/	18	2.4	-54	152*	/	/	/	STAT1 act conf=165*;NFkB act STAT1ct=126;STAT3 act STAT1c=103
CCc1ccc(C2=NN(S(C)(=O)=O)C(c3cccs3)C2)cc1 (stereo not drawn)	-27	126	182*	8.4*	-62	156*	/	/	/	STAT1 act conf=218*;NFkB act STAT1ct=142*;STAT3 act STAT1c=129*
O=C(NNC(=O)c1cccc(S(=O)(=O)N2CCc3ccccc32)c1)c1ccccc1	18	91	1	1.1	35*	66	36*	5	20
O=C(c1ccco1)N1CCN(c2ccnc3cc(Cl)ccc23)CC1	11	98	8	0.5	35*	67	43*	24*	-8
CCOC(=O)/C(=C/C=C1\Sc2cc(C)c(C)cc2N1CC)C(C)=O	22	85	26	0.57	40*	62	40*	-1	27*
CC(=O)Nc1ccc(S(=O)(=O)Nc2cccc(NC(=O)c3ccco3)c2)cc1	5	96	20	1	8	93	/	/	/
Cc1cccc(/N=C/c2nc(-c3ccccc3Br)oc2O)n1	7	101	3	2.1	7	94	/	/	/
CC(=O)c1cnc2c(-c3ccc(Cl)cc3)c(C)nn2c1C	16	88	7	1.3	-3	102	/	/	/
N/C(Cn1cncn1)=N\NC(=O)C(=O)Nc1cccc(C(F)(F)F)c1	5	100	1	1	-3	99	/	/	/
CC(C)=CC(=O)Nc1ccccc1C(N)=O	-2	107	9	1.1	-1	101	/	/	/
CCC(/C=C1\Sc2ccc(OC)cc2N1CC)=C\c1sc2ccc(OC)cc2[n+]1CCCS(=O)(=O)[O-]	35	74	-4	0.33	41*	62	30	-6	8
Cc1ccc(C(=O)NC(=S)Nc2ccc(-c3ccc(CO)o3)cc2)cc1	7	95	15	1.4	64*	41	26	-8	-2
O=C(O)CSc1nnc(NC(=O)c2ccc3c(c2)OCO3)s1	21	91	1	0.92	38*	65	27	20*	17
O=C(C1=C(O)C(=O)N(CCc2ccccc2)C1c1cccs1)c1ccco1 (stereo not drawn)	14	95	4	0.95	-4	104	/	/	/
O=C(CCc1ccccc1)NCCC1=CCCCC1	-1	98	4	1.7	-3	103	/	/	/
Cc1nc(SCC(=O)O)c(C#N)c(C)c1CC(=O)c1ccccc1	0	104	-2	1.1	10	92	/	/	/
O=C(NC(=S)NC(c1ccccc1)c1ccncc1)c1ccccc1 (stereo not drawn)	20	85	-2	1.1	62*	44	57*	20*	10
Oc1ccccc1CNc1ccc2c(c1)OCCO2	15	91	23	2.1	7	92	/	/	/
CC(=Nc1ccccc1)c1sc2ccccc2c1O	-23	124	132	6.3*	-99	190*	/	/	/	STAT1 act conf=228*;NFkB act STAT1ct=133*;STAT3 act STAT1c=150*
SMILES	STAT3 blocker	STAT3 activator	APP 5'UTR act	NF-kB expr up	STAT1 inh-1	STAT1 act	STAT1 inh-2	NFkB inh	STAT3 inh 2	others
O=C(Nc1nc2c(s1)CCCC2)c1ccc(Br)s1	21	86	146*	6.1*	-74	166*	/	/	/	STAT1 act conf=256*;NFkB act STAT1ct=138*;STAT3 act STAT1c=104
Cc1sc(Cc2nc(O)cs2)nc1-c1ccccc1	16	96	0	1.1	-7	106	/	/	/
CCOc1ccc(NC(=O)Nc2ccc3nsnc3c2)cc1	14	90	-1	1.5	-29	125	/	/	/
O=c1[nH]c2ccccc2c(O)c1-c1cc2ccccc2oc1=O	3	102	-16	1	-1	101	/	/	/
COc1ccc(-c2cc(C(F)(F)F)nc(S(=O)(=O)CCCC(=O)Nc3cccnc3Cl)n2)cc1OC	4	99	-17	1.2	44*	58	38*	5	-8
Fc1ccccc1OCCSc1nnnn1-c1ccccc1	14	91	162*	6.7*	-53	161*	/	/	/	STAT1 act conf=219*;NFkB act STAT1ct=124;STAT3 act STAT1c=115*
COc1ccc(N2C(=O)CSC2c2ccccc2[N+](=O)[O-])cc1 (stereo not drawn)	4	105	4	1.4	0	100	/	/	/
CCOC(=O)c1cc2c(=O)n3ccccc3nc2n(Cc2ccco2)c1=NC(=O)c1ccc(OC)cc1OC	23	83	13	1.2	60*	44	22	10	25*
COc1ccc(NC(=S)NC2CCCCC2)cn1	2	105	-16	1.1	-7	106	/	/	/
